Reference: ChEMBL document CHEMBL1145632, “Sulfamoyl benzamides as novel CB2 cannabinoid receptor ligands” (Bioorg Med Chem Lett, 2008)
Activity calls are given as the source filed them.

Tests used:
Cannabinoid receptor 1 [1] = target: T1, Cannabinoid receptor 1 (Homo sapiens, UniProt P21554); test: Displacement of [3H]CP-55940 from human cloned CB1 receptor
In short: (§1)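 Competition binding of 0.2–0.6 nM [3H]CP55940 to membranes from cells expressing cloned human CB1 or CB2 receptors. Buffer: 50 mM Tris-HCl pH 7.0, 5.0 mM MgCl2, 1.0 mM EGTA, 1.0 mg/mL fatty-acid-free BSA. Incubation was 120 min at 30 °C for CB1 and 60 min at room temperature for CB2. Samples were filtered and counted by scintillation. Nonspecific binding was set with 10 µM WIN55212-2. Ratio is Ki CB1/Ki CB2.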

Cannabinoid receptor 2 [2] = target: T2, Cannabinoid receptor 2 (Homo sapiens, UniProt P34972); test: Displacement of [3H]CP-55940 from human cloned CB2 receptor; in short: as §1
T2 sequence (P34972 whole entry): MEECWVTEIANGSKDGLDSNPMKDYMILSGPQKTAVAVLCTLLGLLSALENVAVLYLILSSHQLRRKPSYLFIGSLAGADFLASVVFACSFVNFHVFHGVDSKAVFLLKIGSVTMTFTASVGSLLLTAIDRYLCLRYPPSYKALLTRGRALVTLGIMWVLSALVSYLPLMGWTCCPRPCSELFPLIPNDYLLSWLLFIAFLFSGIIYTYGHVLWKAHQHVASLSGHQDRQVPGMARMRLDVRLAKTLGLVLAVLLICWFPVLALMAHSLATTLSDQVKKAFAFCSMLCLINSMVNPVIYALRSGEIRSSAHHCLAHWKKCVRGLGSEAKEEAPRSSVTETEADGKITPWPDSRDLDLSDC

Homo sapiens [3] = organism: Homo sapiens; test: Selectivity ratio of Ki for human cloned CB1 receptor to Ki for human cloned CB2 receptor; in short: as §1
Cannabinoid receptor 1 [4] = target: T1, Cannabinoid receptor 1; test: Agonist activity at human cloned CB1 receptor by [35S]GTPgammaS binding assay; type: functional
Cannabinoid receptor 2 [5] = target: T2, Cannabinoid receptor 2; test: Agonist activity at human cloned CB2 receptor by [35S]GTP-gamma-S binding assay; type: functional
In short: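 Stimulation of [35S]GTPγS binding used 25 µg membrane protein from cells expressing cloned human CB2. Mix: 100–150 pM [35S]GTPγS, 150 mM NaCl, 45 mM MgCl2, 3 µM GDP, 0.4 mM DTT, 1.0 mM EGTA, 1 mg/mL fatty-acid-free BSA in 50 mM Tris-HCl pH 7.0. Incubation was 6 h at room temperature, read by scintillation. Stimulation over basal (no agonist) is expressed as % of 10 µM WIN55212-2.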

Homo sapiens [6] = organism: Homo sapiens; test: Selectivity ratio of EC50 for human cloned CB1 receptor to EC50 for human cloned CB2 receptor
Cannabinoid receptor 1 [7] = target: T1, Cannabinoid receptor 1; test: Displacement of [3H]CP-55940 from human cloned CB1 receptor at 10 uM
Rattus norvegicus [8] = test: Reversal of nerve injury-induced tactile allodynia in rat L5 spinal nerve ligation-induced nociception model at 60 mg/kg, ip; type: functional, organism-based; parameters: dose 60 mg/kg
In short: (§2)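 Rats with L5 spinal nerve ligation or hindpaw incision were dosed as stated. Read-out was paw-withdrawal threshold of the left hindpaw, reported as group mean ± SEM. Groups were compared by one-way ANOVA with protected t-test against the vehicle-treated surgery group.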

Rattus norvegicus [9] = test: Reversal of nerve injury-induced tactile allodynia in rat L5 spinal nerve ligation-induced nociception model at 3 mg/kg, ip; type: functional, organism-based; parameters: dose 3 mg/kg; in short: as §2
Rattus norvegicus [10] = test: Antiallodynic effect in rat hind paw incision-induced nociception model at 10 mg/kg, ip; type: functional, organism-based; parameters: dose 10 mg/kg; in short: as §2
Rattus norvegicus [11] = test: Antiallodynic effect in rat hind paw incision-induced nociception model at 30 mg/kg, ip; type: functional, organism-based; parameters: dose 30 mg/kg
Rattus norvegicus [12] = test: Antiallodynic effect in rat hind paw incision-induced nociception model at 100 mg/kg, ip; type: functional, organism-based; parameters: dose 100 mg/kg
Rattus norvegicus [13] = test: Toxicity in rat assessed as behavioral side effects upto 10 mg/kg, ip; type: organism-based; parameters: dose 10 mg/kg, route intraperitoneal; settings: in vivo
Rattus norvegicus [14] = test: Toxicity in rat assessed as induction of catalepsy at 6 mg/kg, ip; type: organism-based; parameters: dose 6 mg/kg, route intraperitoneal; settings: in vivo
Rattus norvegicus [15] = test: Toxicity in rat assessed as induction of catalepsy at 10 mg/kg, ip; type: organism-based; parameters: dose 10 mg/kg, route intraperitoneal; settings: in vivo
Rattus norvegicus [16] = test: Antiallodynic effect in rat hind paw incision-induced nociception model at 3 mg/kg, sc; type: functional, organism-based; parameters: dose 3 mg/kg; in short: as §2

T1 sequence (P21554 whole entry): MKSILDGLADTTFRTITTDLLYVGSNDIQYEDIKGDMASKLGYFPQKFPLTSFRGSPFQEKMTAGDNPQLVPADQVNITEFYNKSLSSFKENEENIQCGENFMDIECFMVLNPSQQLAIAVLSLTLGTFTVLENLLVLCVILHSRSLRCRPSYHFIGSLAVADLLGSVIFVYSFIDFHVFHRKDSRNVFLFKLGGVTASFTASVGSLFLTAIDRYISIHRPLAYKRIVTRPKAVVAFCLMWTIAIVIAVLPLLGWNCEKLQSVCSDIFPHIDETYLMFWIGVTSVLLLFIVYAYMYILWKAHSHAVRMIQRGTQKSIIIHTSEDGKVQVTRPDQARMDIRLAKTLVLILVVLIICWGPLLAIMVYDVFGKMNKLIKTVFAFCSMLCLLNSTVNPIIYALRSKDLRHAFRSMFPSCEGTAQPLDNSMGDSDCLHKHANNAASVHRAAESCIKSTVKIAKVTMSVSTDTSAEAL

CC1(C)[C@H]2CC[C@](C)(C2)[C@@H]1NC(=O)c1ccc(Br)c(S(=O)(=O)N2CCCC2)c1
Ki (Cannabinoid receptor 1 [1]): 110 nM
Ki (Cannabinoid receptor 2 [2]): 9.4 nM
Ratio Ki (Homo sapiens [3]): 12
EC50 (Cannabinoid receptor 1 [4]): 220 nM
EC50 (Cannabinoid receptor 2 [5]): 4.3 nM
Ratio EC50 (Homo sapiens [6]): 51

O=C(NCc1ccccc1)c1ccc(Br)c(S(=O)(=O)N2CCCCC2)c1
Ki (Cannabinoid receptor 1 [1]): 1100 nM
Ki (Cannabinoid receptor 2 [2]): 360 nM
Ratio Ki (Homo sapiens [3]): 3

O=C(NCc1cccnc1)c1ccc(Br)c(S(=O)(=O)N2CCCCC2)c1
Ki (Cannabinoid receptor 1 [1]): 1800 nM
Ki (Cannabinoid receptor 2 [2]): 320 nM
Ratio Ki (Homo sapiens [3]): 5

Cc1ccc(C(=O)NCC(C)(C)C)cc1S(=O)(=O)N1CCOCC1
Ki (Cannabinoid receptor 1 [1]): > 1000 nM
Ki (Cannabinoid receptor 2 [2]): 390 nM
Ratio Ki (Homo sapiens [3]): > 3
EC50 (Cannabinoid receptor 1 [4]): > 1000 nM
EC50 (Cannabinoid receptor 2 [5]): 1800 nM

CN(Cc1ccccc1)S(=O)(=O)c1cc(C(=O)N[C@@H]2C(C)(C)[C@H]3CC[C@]2(C)C3)ccc1Br
Ki (Cannabinoid receptor 1 [1]): > 1000 nM
Ki (Cannabinoid receptor 2 [2]): 11 nM
inhibition (Cannabinoid receptor 1 [7]): 33%
Ratio Ki (Homo sapiens [3]): > 100

CC(C)(C)CNC(=O)c1ccc(Br)c(S(=O)(=O)N2CCCC2)c1
Ki (Cannabinoid receptor 1 [1]): 2000 nM
Ki (Cannabinoid receptor 2 [2]): 400 nM
Ratio Ki (Homo sapiens [3]): 5

CC(C)CNC(=O)c1ccc(Br)c(S(=O)(=O)N2CCCCC2)c1
Ki (Cannabinoid receptor 1 [1]): > 1000 nM
Ki (Cannabinoid receptor 2 [2]): 410 nM
Ratio Ki (Homo sapiens [3]): > 2

CC(C)(C)CNC(=O)c1ccc(Br)c(S(=O)(=O)N2CCOCC2)c1
Ki (Cannabinoid receptor 1 [1]): 1300 nM
Ki (Cannabinoid receptor 2 [2]): 450 nM
Ratio Ki (Homo sapiens [3]): 3

CC1(C)[C@H]2CC[C@](C)(C2)[C@@H]1NC(=O)c1ccc(Br)c(S(=O)(=O)N2CCOCC2)c1
Ki (Cannabinoid receptor 1 [1]): 89 nM
Ki (Cannabinoid receptor 2 [2]): 3.5 nM
Ratio Ki (Homo sapiens [3]): 25
EC50 (Cannabinoid receptor 1 [4]): 560 nM
EC50 (Cannabinoid receptor 2 [5]): 8.8 nM
Ratio EC50 (Homo sapiens [6]): 64

NCC1(CC(=O)O)CCCCC1
Activity (Rattus norvegicus [8]): Active

Cc1ccc(C(=O)NC(C)C(C)(C)C)cc1S(=O)(=O)N1CCOCC1 (stereo not drawn)
Ki (Cannabinoid receptor 1 [1]): 1300 nM
Ki (Cannabinoid receptor 2 [2]): 180 nM
Ratio Ki (Homo sapiens [3]): 9
EC50 (Cannabinoid receptor 1 [4]): 2400 nM
EC50 (Cannabinoid receptor 2 [5]): 125 nM
Ratio EC50 (Homo sapiens [6]): 19

Cc1ccc(C(=O)N[C@H]2C(C)(C)[C@H]3CC[C@]2(C)C3)cc1S(=O)(=O)N1CCOCC1
Ki (Cannabinoid receptor 1 [1]): 540 nM
Ki (Cannabinoid receptor 2 [2]): 48 nM
Ratio Ki (Homo sapiens [3]): 11
EC50 (Cannabinoid receptor 1 [4]): 880 nM
EC50 (Cannabinoid receptor 2 [5]): 25 nM
Ratio EC50 (Homo sapiens [6]): 35

COc1cccc(CNC(=O)c2ccc(Br)c(S(=O)(=O)N3CCCCC3)c2)c1
Ki (Cannabinoid receptor 1 [1]): 1400 nM
Ki (Cannabinoid receptor 2 [2]): 200 nM
Ratio Ki (Homo sapiens [3]): 7

Cc1ccc(C(=O)NC(C)C23CC4CC(CC(C4)C2)C3)cc1S(=O)(=O)N1CCOCC1 (stereo not drawn)
Ki (Cannabinoid receptor 1 [1]): 77 nM
Ki (Cannabinoid receptor 2 [2]): 6.3 nM
Ratio Ki (Homo sapiens [3]): 5
EC50 (Cannabinoid receptor 1 [4]): 290 nM
EC50 (Cannabinoid receptor 2 [5]): 9.3 nM
Ratio EC50 (Homo sapiens [6]): 31

Cc1ccc(C(=O)NC2C(C)CCCC2C)cc1S(=O)(=O)N1CCOCC1 (stereo not drawn)
Ki (Cannabinoid receptor 1 [1]): 470 nM
Ki (Cannabinoid receptor 2 [2]): 92 nM
Ratio Ki (Homo sapiens [3]): 5
EC50 (Cannabinoid receptor 1 [4]): 540 nM
EC50 (Cannabinoid receptor 2 [5]): 44 nM
Ratio EC50 (Homo sapiens [6]): 12

Cc1ccc(C(=O)N[C@@H]2C(C)(C)[C@H]3CC[C@]2(C)C3)cc1S(=O)(=O)N1CCOCC1
Ki (Cannabinoid receptor 1 [1]): 130 nM
Ki (Cannabinoid receptor 2 [2]): 3.9 nM
Ratio Ki (Homo sapiens [3]): 31
EC50 (Cannabinoid receptor 1 [4]): 550 nM
EC50 (Cannabinoid receptor 2 [5]): 4.6 nM
Ratio EC50 (Homo sapiens [6]): 120
Activity (Rattus norvegicus [9]): Active
Activity (Rattus norvegicus [10]): Active
Activity (Rattus norvegicus [11]): inactive
Activity (Rattus norvegicus [12]): inactive
Activity (Rattus norvegicus [13]): Non-toxic
Activity (Rattus norvegicus [14]): Non-toxic
Activity (Rattus norvegicus [15]): Non-toxic

Cc1ccc(C(=O)N[C@H]2CC3CC[C@@]2(C)C3(C)C)cc1S(=O)(=O)N1CCOCC1
Ki (Cannabinoid receptor 1 [1]): 50 nM
Ki (Cannabinoid receptor 2 [2]): 8.1 nM
Ratio Ki (Homo sapiens [3]): 7
EC50 (Cannabinoid receptor 1 [4]): 210 nM
EC50 (Cannabinoid receptor 2 [5]): 14 nM
Ratio EC50 (Homo sapiens [6]): 15

Cc1ccc(C(=O)NC23CC4CC(CC(C4)C2)C3)cc1S(=O)(=O)N1CCOCC1
Ki (Cannabinoid receptor 1 [1]): 260 nM
Ki (Cannabinoid receptor 2 [2]): 19 nM
Ratio Ki (Homo sapiens [3]): 14
EC50 (Cannabinoid receptor 1 [4]): 570 nM
EC50 (Cannabinoid receptor 2 [5]): 48 nM
Ratio EC50 (Homo sapiens [6]): 12

Cc1ccc(C(=O)NCC23CC4CC(CC(C4)C2)C3)cc1S(=O)(=O)N1CCOCC1
Ki (Cannabinoid receptor 1 [1]): 91 nM
Ki (Cannabinoid receptor 2 [2]): 10 nM
Ratio Ki (Homo sapiens [3]): 9
EC50 (Cannabinoid receptor 1 [4]): 210 nM
EC50 (Cannabinoid receptor 2 [5]): 25 nM
Ratio EC50 (Homo sapiens [6]): 8

Cc1ccc(C(=O)NC2C3CC4CC(C3)CC2C4)cc1S(=O)(=O)N1CCOCC1 (stereo not drawn)
Ki (Cannabinoid receptor 1 [1]): 33 nM
Ki (Cannabinoid receptor 2 [2]): 5.6 nM
Ratio Ki (Homo sapiens [3]): 15
EC50 (Cannabinoid receptor 1 [4]): 270 nM
EC50 (Cannabinoid receptor 2 [5]): 12 nM
Ratio EC50 (Homo sapiens [6]): 23

CN1CC[C@]23c4c5ccc(O)c4O[C@H]2[C@@H](O)C=C[C@H]3[C@H]1C5
Activity (Rattus norvegicus [16]): Active

CC(C)CNC(=O)c1ccc(Br)c(S(=O)(=O)N(C)Cc2ccccc2)c1
Ki (Cannabinoid receptor 1 [1]): > 1000 nM
Ki (Cannabinoid receptor 2 [2]): 340 nM
Ratio Ki (Homo sapiens [3]): > 3

CC(C)(C)CNC(=O)c1ccc(Br)c(S(=O)(=O)N2CCCCC2)c1
Ki (Cannabinoid receptor 1 [1]): 1300 nM
Ki (Cannabinoid receptor 2 [2]): 100 nM
Ratio Ki (Homo sapiens [3]): 13

CN(Cc1ccccc1)S(=O)(=O)c1cc(C(=O)NCC(C)(C)C)ccc1Br
Ki (Cannabinoid receptor 1 [1]): > 1000 nM
Ki (Cannabinoid receptor 2 [2]): 430 nM
Ratio Ki (Homo sapiens [3]): > 2

Cc1ccc(C(=O)NC(C(C)(C)C)C(C)(C)C)cc1S(=O)(=O)N1CCOCC1
Ki (Cannabinoid receptor 1 [1]): 310 nM
Ki (Cannabinoid receptor 2 [2]): 34 nM
Ratio Ki (Homo sapiens [3]): 9
EC50 (Cannabinoid receptor 1 [4]): 920 nM
EC50 (Cannabinoid receptor 2 [5]): 21 nM
Ratio EC50 (Homo sapiens [6]): 44

CC1(C)[C@H]2CC[C@](C)(C2)[C@@H]1NC(=O)c1ccc(Br)c(S(=O)(=O)N2CCCCC2)c1
Ki (Cannabinoid receptor 1 [1]): 93 nM
Ki (Cannabinoid receptor 2 [2]): 13 nM
Ratio Ki (Homo sapiens [3]): 7
EC50 (Cannabinoid receptor 1 [4]): 280 nM
EC50 (Cannabinoid receptor 2 [5]): 6.6 nM
Ratio EC50 (Homo sapiens [6]): 42
